This passage reports Activity and fold change (FC) results from ChEMBL document CHEMBL3124841, “Discovery of vinyl sulfones as a novel class of neuroprotective agents toward Parkinson's disease therapy” (J Med Chem, 2014).

Assay [1] addresses T1, Nuclear factor erythroid 2-related factor 2 (Mus musculus) (UniProt Q60795).
T1 sequence (whole entry): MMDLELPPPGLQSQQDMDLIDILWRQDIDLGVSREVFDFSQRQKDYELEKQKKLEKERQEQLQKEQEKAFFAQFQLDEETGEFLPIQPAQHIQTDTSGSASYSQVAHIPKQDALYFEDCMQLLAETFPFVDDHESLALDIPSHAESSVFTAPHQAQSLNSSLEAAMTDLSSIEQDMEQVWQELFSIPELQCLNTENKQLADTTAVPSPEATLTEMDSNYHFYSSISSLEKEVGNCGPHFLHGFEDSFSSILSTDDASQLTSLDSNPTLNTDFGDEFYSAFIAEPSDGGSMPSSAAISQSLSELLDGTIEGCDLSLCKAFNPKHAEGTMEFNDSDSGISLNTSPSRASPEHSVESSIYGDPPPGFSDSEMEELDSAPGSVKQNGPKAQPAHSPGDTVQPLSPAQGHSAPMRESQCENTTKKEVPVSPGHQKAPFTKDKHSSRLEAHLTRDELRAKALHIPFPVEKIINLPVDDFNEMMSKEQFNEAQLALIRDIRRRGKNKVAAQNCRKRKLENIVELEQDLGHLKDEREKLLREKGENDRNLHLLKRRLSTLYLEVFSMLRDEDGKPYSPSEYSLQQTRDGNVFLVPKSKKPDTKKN
The assay is described as follows: Induction of Nrf2-dependent HO1 protein level in mouse BV-2 cells at 20 uM after 24 hrs by sandwich ELISA. In kind it is cell-based. The gist of the method:
(§1)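 Murine BV-2 microglia in DMEM/10% FBS, 2.0 × 10⁴ cells per well, treated at 20 μM for 24 h in triplicate. Lysates in NP-40 Tris buffer (pH 8.0) diluted tenfold; HO-1 measured by sandwich ELISA with HRP-streptavidin and Amplex Red fluorescence (ex 530/em 590 nm). Expressed as % of 0.04% DMSO vehicle control ± SEM; sulforaphane 5 μM as reference.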

The target of assay [2] is T1, Nuclear factor erythroid 2-related factor 2 (Mus musculus). The assay is described as follows: Induction of Nrf2-dependent HO1 protein level in mouse BV-2 cells at 20 uM after 24 hrs by sandwich ELISA relative to control. In kind it is cell-based. In a few lines: as §1

`O=S(=O)(/C=C/c1cccc(C(F)(F)F)c1)c1ccc(F)cc1` returned an Activity in assay [1] of 158%.

In turn, `COc1cccc(S(=O)(=O)/C=C/c2ccccc2C(F)(F)F)c1` gave a fold change (FC) in assay [2] of 2.5. The same molecule yielded an Activity in assay [1] of 251%.

As for `O=S(=O)(/C=C/c1ccc(F)cc1)c1ccc(Cl)cc1`, in assay [1], the Activity was 111%.

Regarding `COc1ccc(S(=O)(=O)/C=C/c2ccccc2C(F)(F)F)cc1`, the fold change (FC) in assay [2] is 2.6. Also, the Activity in assay [1] is 258%.

With `O=S(=O)(/C=C/c1cccc(F)c1)c1ccc(F)cc1`, the Activity in assay [1] turned out to be 177%.

Turning to `COc1ccc(S(=O)(=O)/C=C/c2ccccc2OC)cc1`, in assay [2], the fold change (FC) worked out at 1.2. Moreover, the Activity in assay [1] worked out at 126%.

The molecule `O=S(=O)(/C=C/c1ccc(Cl)cc1)c1ccc(F)cc1` gave an Activity in assay [1] of 112%.

In assay [1], `O=S(=O)(/C=C/c1ccccc1F)c1ccc(Cl)cc1` registered an Activity of 107%.

Turning to `COc1ccc(S(=O)(=O)/C=C/c2ccccc2OC(F)(F)F)cc1`, in assay [2], the fold change (FC) worked out at 2.1. The same molecule gave an Activity in assay [1] of 212%.

`COc1ccc(S(=O)(=O)/C=C/c2ccc(Cl)cc2)cc1` gave a fold change (FC) in assay [2] of 1.7. The molecule also gave an Activity in assay [1] of 169%.

`COc1ccccc1S(=O)(=O)/C=C/c1ccc(Cl)cc1`: in assay [2], the fold change (FC) stood at 3.3. The Activity in assay [1] turned out to be 330%.

In assay [1], `O=S(=O)(/C=C/c1ccc(C(F)(F)F)cc1)c1ccccc1` yielded an Activity of 155%.

Take `O=S(=O)(/C=C/c1cccc(C(F)(F)F)c1)c1ccc(Cl)cc1`: the Activity in assay [1] came out at 111%.

Consider `O=S(=O)(/C=C/c1ccccc1Cl)c1ccc(Cl)cc1`, for which the Activity in assay [1] came out at 169%.

Molecule `COc1ccccc1S(=O)(=O)/C=C/c1ccc(C(F)(F)F)cc1` registered a fold change (FC) in assay [2] of 3.6. In assay [1], this molecule displayed an Activity of 357%.

`O=S(=O)(/C=C/c1cccc(F)c1)c1ccc(Cl)cc1` showed an Activity in assay [1] of 105%.

`COc1ccc(S(=O)(=O)/C=C/c2ccccc2F)cc1` had a fold change (FC) in assay [2] of 1.7. The molecule also displayed an Activity in assay [1] of 174%.

In assay [2], `COc1ccc(S(=O)(=O)/C=C/c2cccc(F)c2)cc1` gave a fold change (FC) of 2. For the same molecule, the Activity in assay [1] is 203%.

Take `O=S(=O)(/C=C/c1ccccc1C(F)(F)F)c1ccc(Cl)cc1`: the Activity in assay [1] came to 242%.

For `COc1ccc([S+]([O-])/C=C/c2ccccc2C(F)(F)F)cc1` (stereo not drawn), the Activity in assay [1] came to 134%.

In assay [2], `COc1ccc(S(=O)(=O)/C=C/c2cccc(OC)c2)cc1` displayed a fold change (FC) of 1.5. In assay [1], this molecule came in with an Activity of 146%.

In the case of `COc1ccc(S(=O)(=O)/C=C/c2cccc(Cl)c2)cc1`, the fold change (FC) in assay [2] was determined as 1.2. Besides, the Activity in assay [1] was found to be 125%.

In assay [2], `COc1ccc(S(=O)(=O)/C=C/c2ccccc2Cl)cc1` yielded a fold change (FC) of 1.6. Also, the Activity in assay [1] worked out at 158%.

In the case of `COc1cccc(S(=O)(=O)/C=C/c2cccc(F)c2)c1`, the fold change (FC) in assay [2] was 1.4. The molecule further gave an Activity in assay [1] of 136%.

Take `O=S(=O)(/C=C/c1ccccc1F)c1ccc(F)cc1`: the Activity in assay [1] was determined as 241%.

In assay [1], `O=S(=O)(/C=C/c1ccccc1Cl)c1ccc(F)cc1` showed an Activity of 225%.

For `COc1ccccc1S(=O)(=O)/C=C/c1cccc(C(F)(F)F)c1`, the fold change (FC) in assay [2] was found to be 2.6. The Activity in assay [1] came out at 256%.

As for `COc1ccccc1S(=O)(=O)/C=C/c1ccc(F)cc1`, in assay [2], the fold change (FC) came out at 2.6. In assay [1], this molecule showed an Activity of 259%.

On to `COc1ccc(S(=O)(=O)/C=C/c2ccc(F)cc2)cc1`, for which the fold change (FC) in assay [2] turned out to be 1.8. The Activity in assay [1] came out at 177%.

In assay [2], `COc1ccc(S(=O)(=O)/C=C/c2cccc(C(F)(F)F)c2)cc1` came in with a fold change (FC) of 2.1. Besides, the Activity in assay [1] is 214%.

In turn, `O=S(=O)(/C=C/c1ccccc1C(F)(F)F)c1ccc(F)cc1` registered an Activity in assay [1] of 248%.

In assay [2], `COc1cccc(S(=O)(=O)/C=C/c2cccc(Cl)c2)c1` registered a fold change (FC) of 1.1. In assay [1], this molecule showed an Activity of 111%.

`COc1cccc(S(=O)(=O)/C=C/c2ccccc2Cl)c1` gave a fold change (FC) in assay [2] of 2.8. In addition, in assay [1], the Activity came out at 284%.

`O=S(=O)(/C=C/c1ccc(Cl)cc1)c1ccc(Cl)cc1` displayed an Activity in assay [1] of 117%.

For `COc1cccc(S(=O)(=O)/C=C/c2cccc(C(F)(F)F)c2)c1`, in assay [2], the fold change (FC) is 2. The molecule also had an Activity in assay [1] of 204%.

For `COc1ccc(S(=O)(=O)/C=C/c2cccc(C(F)(F)F)c2)cc1OC`, the Activity in assay [1] came out at 153%.

`O=S(=O)(/C=C/c1ccc(C(F)(F)F)cc1)c1ccc(Cl)cc1` yielded an Activity in assay [1] of 140%.

Molecule `COc1ccccc1S(=O)(=O)/C=C/c1ccccc1F` showed a fold change (FC) in assay [2] of 3.7. Besides, the Activity in assay [1] came out at 373%.

`COc1ccccc1S(=O)(=O)/C=C/c1cccc(Cl)c1` had a fold change (FC) in assay [2] of 2.4. In addition, the Activity in assay [1] is 245%.

As for `O=S(=O)(/C=C/c1ccc(F)cc1)c1ccc(F)cc1`, in assay [1], the Activity turned out to be 141%.

`COc1ccc(S(=O)(=O)/C=C/c2ccc(C(F)(F)F)cc2)cc1OC` returned an Activity in assay [1] of 119%.

In assay [2], `COc1ccccc1S(=O)(=O)/C=C/c1cccc(F)c1` gave a fold change (FC) of 3.5. This molecule also gave an Activity in assay [1] of 353%.

Turning to `COc1ccc(S(=O)(=O)/C=C/c2ccc(C(F)(F)F)cc2)cc1`, in assay [2], the fold change (FC) was 1.5. This molecule also returned an Activity in assay [1] of 154%.

For `O=S(=O)(/C=C/c1ccccc1C(F)(F)F)c1ccccc1`, the Activity in assay [1] came out at 193%.

Regarding `COc1ccc(C(=O)/C=C/c2ccccc2C(F)(F)F)cc1`, in assay [1], the Activity stood at 164%.

In turn, `COc1ccccc1S(=O)(=O)/C=C/c1ccccc1C(F)(F)F` displayed a fold change (FC) in assay [2] of 3.3. The same molecule came in with an Activity in assay [1] of 328%.

As to `COc1cccc(S(=O)(=O)/C=C/c2ccc(Cl)cc2)c1`, the fold change (FC) in assay [2] amounted to 2.3. Also, the Activity in assay [1] is 228%.

In assay [1], `O=S(=O)(/C=C/c1cccc(Cl)c1)c1ccc(Cl)cc1` yielded an Activity of 127%.

With `O=S(=O)(/C=C/c1cccc(Cl)c1)c1ccc(F)cc1`, the Activity in assay [1] was found to be 137%.

As to `COc1ccc(S(=O)(=O)/C=C/c2ccccc2C(F)(F)F)cc1OC`, the Activity in assay [1] was found to be 204%.

`COc1ccc(/C=C/S(=O)(=O)c2ccc(OC)cc2)cc1` displayed a fold change (FC) in assay [2] of 1.3. The molecule further showed an Activity in assay [1] of 133%.

`COc1ccc(S(=O)(=O)/C=C/c2ccccc2N)cc1` yielded a fold change (FC) in assay [2] of 1.4. The same molecule gave an Activity in assay [1] of 141%.

Molecule `COc1cccc(S(=O)(=O)/C=C/c2ccccc2F)c1` returned a fold change (FC) in assay [2] of 1.5. For the same molecule, the Activity in assay [1] is 148%.

In assay [1], `O=S(=O)(/C=C/c1cccc(C(F)(F)F)c1)c1ccccc1` yielded an Activity of 188%.

With `COc1cccc(S(=O)(=O)/C=C/c2ccc(C(F)(F)F)cc2)c1`, the fold change (FC) in assay [2] came out at 1.5. In assay [1], the Activity was 148%.

`O=S(=O)(/C=C/c1ccc(C(F)(F)F)cc1)c1ccc(F)cc1` came in with an Activity in assay [1] of 125%.

`COc1cccc(S(=O)(=O)/C=C/c2ccc(F)cc2)c1`: in assay [2], the fold change (FC) was determined as 1.6. This molecule returned an Activity in assay [1] of 160%.
